According to ChEMBL document CHEMBL4819034, “Tricyclic-Carbocyclic RORγt Inverse Agonists-Discovery of BMS-986313” (J Med Chem, 2021):

Tests used:
[1] = AUC (0 to 24 hrs) in rat at 4 mg/kg, po; assay type: ADME, organism-based; parameters: time < 24 hr, route oral, dose 4 mg/kg; conditions: in vivo
Mus musculus [2] = test: Protection against imiquimod-induced C57BL/6 mouse model of psoriasis assessed as inhibition of skin thickening at 20 mg/kg, po BID for 7 days and measured every day for 8 days relative to control; assay type: functional; conditions: C57BL/6, po, 168 h, time 7 day
[3] = Cmax in mouse at 4 mg/kg, po; assay type: ADME, organism-based; parameters: route oral, dose 4 mg/kg; conditions: in vivo
How it was run: (§1)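 Single-dose PK, IV and PO. Doses: mouse and rat 2 mg/kg IV / 4 mg/kg PO; dog and cyno 1 mg/kg IV, with 1 or 2 mg/kg PO.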

[4] = target: T1, Oxysterols receptor LXR-alpha (Homo sapiens, UniProt Q13133); test: Inverse agonist activity at LXRalpha (unknown origin)
T1 sequence (Q13133 whole entry): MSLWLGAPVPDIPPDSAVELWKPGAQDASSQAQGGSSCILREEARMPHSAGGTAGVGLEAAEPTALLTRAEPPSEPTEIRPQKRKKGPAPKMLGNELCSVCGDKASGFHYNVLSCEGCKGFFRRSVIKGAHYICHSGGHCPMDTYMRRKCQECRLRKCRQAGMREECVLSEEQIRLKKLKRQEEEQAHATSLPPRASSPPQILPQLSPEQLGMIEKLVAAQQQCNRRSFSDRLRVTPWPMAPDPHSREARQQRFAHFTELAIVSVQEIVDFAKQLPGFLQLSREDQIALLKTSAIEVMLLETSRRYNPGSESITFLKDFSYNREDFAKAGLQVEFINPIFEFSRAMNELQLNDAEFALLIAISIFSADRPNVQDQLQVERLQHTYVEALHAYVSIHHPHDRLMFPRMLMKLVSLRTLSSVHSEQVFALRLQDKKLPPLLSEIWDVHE

Mus musculus [5] = test: Protection against recombinant human IL23-induced acanthosis C57BL/6 mouse model assessed as inhibition of ear thickening at 6 mg/kg, po BID for 10 days and measured every other day relative to control; assay type: functional; conditions: C57BL/6, po, 240 h, time 10 day
How it was run: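 IL-23 ear-injection acanthosis model in C57BL/6 mice with BID oral dosing. Ear thickness % change was recorded every other day, before each next injection, from a day 0 baseline. Inhibition of ear thickening was calculated against the placebo arm from the area under the curve over the study duration.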

Mus musculus [6] = test: Protection against imiquimod-induced C57BL/6 mouse model of psoriasis assessed as inhibition of skin thickening at 10 mg/kg, po BID for 7 days and measured every day for 8 days relative to control; assay type: functional; conditions: C57BL/6, po, 168 h, time 7 day
[7] = AUC (0 to 24 hrs) in mouse at 4 mg/kg, po; assay type: ADME, organism-based; parameters: time < 24 hr, route oral, dose 4 mg/kg; conditions: in vivo
[8] = Half life in rat liver microsomes; assay type: ADME, Microsome
How it was run: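 Liver microsome half-life (min) measured in human, mouse, rat, dog and cyno liver microsomes.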

[9] = target: T2, Nuclear receptor subfamily 1 group I member 2 (Homo sapiens, UniProt O75469); test: Inverse agonist activity at PXR (unknown origin)
T2 sequence (O75469 whole entry): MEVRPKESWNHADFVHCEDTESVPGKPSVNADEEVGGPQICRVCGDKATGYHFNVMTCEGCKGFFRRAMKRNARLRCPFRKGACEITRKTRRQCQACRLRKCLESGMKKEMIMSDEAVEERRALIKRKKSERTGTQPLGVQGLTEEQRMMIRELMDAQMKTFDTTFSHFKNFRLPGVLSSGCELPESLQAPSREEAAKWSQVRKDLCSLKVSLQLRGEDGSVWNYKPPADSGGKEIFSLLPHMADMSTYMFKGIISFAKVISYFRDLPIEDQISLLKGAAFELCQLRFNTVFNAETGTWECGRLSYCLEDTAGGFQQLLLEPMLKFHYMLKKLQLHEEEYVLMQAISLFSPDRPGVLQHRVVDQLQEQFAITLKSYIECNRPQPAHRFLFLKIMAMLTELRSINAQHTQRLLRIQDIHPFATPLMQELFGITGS

[10] = Protein binding in mouse assessed as unbound fraction; assay type: ADME
Mus musculus [11] = test: Protection against imiquimod-induced C57BL/6 mouse model of psoriasis assessed as reduction in IL-17F mRNA levels at 5 mg/kg, po BID for 7 days by RT-PCR analysis relative to control; assay type: functional; parameters: scale not given: the % may be the effect or the level left; conditions: time 7 day
Cytochrome P450 1A2 = target: T3, Cytochrome P450 1A2 (Homo sapiens, UniProt P05177); test: Inhibition of CYP1A2 (unknown origin); assay type: ADME
T3 sequence (P05177 whole entry): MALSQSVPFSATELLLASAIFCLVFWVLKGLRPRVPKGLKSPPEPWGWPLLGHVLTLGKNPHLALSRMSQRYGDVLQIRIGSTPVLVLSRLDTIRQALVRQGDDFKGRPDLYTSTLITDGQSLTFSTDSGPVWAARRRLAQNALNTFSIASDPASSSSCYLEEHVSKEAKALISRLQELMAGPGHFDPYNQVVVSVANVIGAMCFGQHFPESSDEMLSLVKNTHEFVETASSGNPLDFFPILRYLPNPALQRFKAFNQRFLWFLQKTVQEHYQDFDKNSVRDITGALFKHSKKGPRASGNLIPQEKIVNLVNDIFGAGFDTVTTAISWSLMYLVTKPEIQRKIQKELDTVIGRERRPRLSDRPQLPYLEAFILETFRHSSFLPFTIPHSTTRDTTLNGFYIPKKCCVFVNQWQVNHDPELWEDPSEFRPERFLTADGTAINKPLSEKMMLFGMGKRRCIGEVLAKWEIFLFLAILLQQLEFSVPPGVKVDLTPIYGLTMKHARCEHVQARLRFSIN

[12] = Clearance in rat at 2 mg/kg, iv; assay type: ADME, organism-based; conditions: in vivo; how it was run: as §1
[13] = Oral bioavailability in dog at 2 mg/kg; assay type: ADME, organism-based, Canis lupus familiaris; conditions: in vivo; how it was run: as §1
Cytochrome P450 2C9 = Cytochrome P450 2C9 (Homo sapiens, UniProt P11712); test: Inhibition of CYP2C9 (unknown origin); assay type: ADME
Cytochrome P450 2C9, sequence (P11712 whole entry): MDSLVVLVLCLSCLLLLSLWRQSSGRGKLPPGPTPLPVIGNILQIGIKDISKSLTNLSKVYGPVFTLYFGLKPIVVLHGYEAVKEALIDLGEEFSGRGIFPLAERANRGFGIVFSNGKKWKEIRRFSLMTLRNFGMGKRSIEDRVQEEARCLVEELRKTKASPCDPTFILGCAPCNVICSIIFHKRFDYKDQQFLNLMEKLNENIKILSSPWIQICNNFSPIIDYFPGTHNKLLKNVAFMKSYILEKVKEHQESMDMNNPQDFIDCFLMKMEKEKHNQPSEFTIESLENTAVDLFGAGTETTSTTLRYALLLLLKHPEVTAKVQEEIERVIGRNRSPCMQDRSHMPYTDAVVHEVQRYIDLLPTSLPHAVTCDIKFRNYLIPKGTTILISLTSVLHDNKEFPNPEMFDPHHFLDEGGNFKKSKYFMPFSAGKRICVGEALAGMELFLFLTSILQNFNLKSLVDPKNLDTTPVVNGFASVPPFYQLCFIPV

Mus musculus [14] = test: Protection against recombinant human IL23-induced acanthosis C57BL/6 mouse model assessed as reduction in IL-17F mRNA levels at 15 mg/kg, po BID BID for 10 days by qRT-PCR analysis relative to control; assay type: functional; parameters: scale not given: the % may be the effect or the level left; conditions: time 10 day
How it was run: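 In the IL-23 ear-injection model in C57BL/6 mice with BID oral dosing, ear tissue was collected from all animals at study end on day 10. IL-17A and IL-17F mRNA expression was quantified by qPCR and compared with the placebo arm.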

AUC(0-t) at 24 h [1]: 17 µM·h
Cmax [3]: 2200 nM
EC50 [4]: > 5 µM
AUC(0-t) at 24 h [7]: 33.2 µM·h
half-life [8]: 120 min
EC50 [9]: > 5 µM
fraction unbound [10]: 0.006
IC50 (Cytochrome P450 1A2): 20 µM
clearance [12]: 4.2 mL/min/kg
bioavailability [13]: 83%
IC50 (Cytochrome P450 2C9): 12 µM
Structure (SMILES): CC(C)(O)C(=O)N[C@@H]1CC[C@@]2(S(=O)(=O)c3ccc(F)cc3)c3ccc(C(F)(C(F)(F)F)C(F)(F)F)cc3CC[C@@H]12
inhibition in vivo at 20 mg/kg (Mus musculus [2]): 57.7%
inhibition in vivo at 6 mg/kg (Mus musculus [5]): 43.4%
inhibition in vivo at 10 mg/kg (Mus musculus [6]): 39.6%
Activity (Mus musculus [11]): 79.2%
Activity (Mus musculus [14]): 79.6%
